Only some compounds are listed: those with a hit (about 2.2% of all), similar ones and a draw of the others.
NR2E3 ag-1 = activates human photoreceptor nuclear receptor NR2E3. Q9Y5X4. GST-NR2E3/biotin-RetCOR TR-FRET, 1536-well. inhibition of corepressor binding, % at 4.78 µM. actives 0.12% (n = 320,000). AID 2300;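 active = percent inhibition above the cutoff of mean plus 3 SD of all tested compounds, set per screening campaign, cut at about 20% in these data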
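Material: NR2E3–RetCOR corepressor complex | Quantity: 1.35 nM GST-tagged NR2E3 final | Schedule: 5 h at 4 °C | Replication: Singlicate compound wells | Reagent: RetCOR corepressor, biotinylated, 7 nM | Controls: Biotin wells as high control, 0.6% DMSO wells as low control | Signal: TR-FRET, Eu(K)-anti-GST donor, streptavidin-D2 acceptor, ex 340, em 617/671 nm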
COUP-TFII inh = inhibitors of human COUP-TFII (NR2F2). actives 0.7% (n = 370,000). AID 686940. P24468. HEK293T NGFI-A luciferase reporter, luminescence. inhibition, % at 8.6 µM;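 active = inhibition above a per-plate cutoff, mean inhibition of test wells between control levels plus 3 SD, cut at about 38% in these data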;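 also: cells cotransfected with COUP-TFII expression vector driving the NGFI-A reporter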
Target sequence (P24468 whole entry, looked up): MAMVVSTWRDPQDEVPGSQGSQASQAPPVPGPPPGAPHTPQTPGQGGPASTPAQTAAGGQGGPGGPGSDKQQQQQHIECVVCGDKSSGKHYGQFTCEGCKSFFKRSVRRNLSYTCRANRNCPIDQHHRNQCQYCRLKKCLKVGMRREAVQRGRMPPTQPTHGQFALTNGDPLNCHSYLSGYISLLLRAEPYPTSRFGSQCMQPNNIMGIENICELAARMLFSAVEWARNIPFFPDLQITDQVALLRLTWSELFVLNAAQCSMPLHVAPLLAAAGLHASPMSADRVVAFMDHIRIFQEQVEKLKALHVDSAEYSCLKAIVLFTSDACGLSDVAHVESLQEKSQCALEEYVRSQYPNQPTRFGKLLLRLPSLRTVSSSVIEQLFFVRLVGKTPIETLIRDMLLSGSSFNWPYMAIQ
NR2E3 ag-2 = activates human NR2E3 receptor. Q9Y5X4. CHO-S Gal4-NCOR/VP16-NR2E3 two-hybrid, luciferase. inhibition of corepressor binding, % at 3.98 µM. actives 0.35% (n = 360,000);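 active = inhibition above the mean of all tested compounds plus 3 SD, cut at about 70% in these data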;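 also: higher means lower luciferase signal from less NR2E3 corepressor binding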
SMARCA2 activ = increases SMARCA2 function in MMTV reporter cells; MG213 cells, MMTV-luciferase reporter, dexamethasone, overnight; activation, % at 9.1 µM; actives 1% (n = 370,000); AID 652017; in the data active = activation above about 7.8%
GalR3 antagonist = blocks the human galanin receptor 3 | HEK293 GalR3-CNG cAMP membrane potential fluorescence; galR3 body fused to GalR1 C-terminus | inhibition, % at 3 µM | actives 0.44% (n = 360,000) | O60755;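 active = inhibition above the screen-wide average plus 3 SD, cut at about 13% in these data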;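 also: forskolin and galanin both at EC90 stimulate the cells; cAMP rise reported by CNG channel membrane potential dye signal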
SMARCA2 act conf = SMARCA2 activation, confirmation screen | shares compounds with SMARCA2 activ | actives 30% (n = 3,500) | AID 652260 | MG213 cells, MMTV-luciferase with dexamethasone, luminescence, overnight; MG213 cells expressing E1A, Rb sequestered; DMSO wells 0%, reference activator 100% | activation, % at 9.1 µM;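 active = activation above its plate's cutoff, the mean activation of tested wells plus 3 SD, cut at about 7.9% in these data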
VP16 Luc act = counter-screen for SMARCA2 activators: GAL4-VP16 luciferase reporter activation; actives 41% (n = 3,500); shares compounds with SMARCA2 activ; activation, % at 9.1 µM; HEK293 GAL4-VP16 pG5luc reporter, luciferase luminescence; scaled: DMSO wells 0%, SAHA wells 100%;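 active = activation above the solvent-only control well mean plus 3 SD, averaged across control plates, cut at about 5.2% in these data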
Of the large screens only hits and unclear results are named; the others gave an inactive call (follow-up assays come after a bar, where shown).

Cc1ccc(NC(=O)CSc2nc(N)c3c4c(sc3n2)CSC(C)(C)C4)cc1	none
Cc1ccc(NNC(=O)c2c(C)noc2C)cc1Cl	SMARCA2 activ 12 | SMARCA2 act conf inactive | VP16 Luc act inactive
COc1ccc2c(=O)cc(C(F)(F)C(F)(F)F)oc2c1	none
Cc1ccccc1CSc1n[nH]c(NS(=O)(=O)c2ccccc2)n1	SMARCA2 activ 8.0 | SMARCA2 act conf inactive | VP16 Luc act inactive
N#CC1(NC(=O)COC(=O)/C=C/c2ccc3ccccc3n2)CCCCC1	SMARCA2 activ 9.4 | SMARCA2 act conf 8.3 | VP16 Luc act inactive
C/C(=N\NC(=S)NCCc1ccccc1)c1ccc(Cl)cc1Cl	none
CC(/C=C/c1ccc(OCc2ccccc2)cc1)=N\O	none
COc1cc(/C=C2\SC(=S)N(Nc3ccccc3)C2=O)ccc1O	SMARCA2 activ 8.2 | SMARCA2 act conf inactive | VP16 Luc act 11
COC(=O)c1c(NC(=O)Cc2ccccc2)sc2c1CC(C)(C)NC2(C)C	SMARCA2 activ 12 | SMARCA2 act conf inactive | VP16 Luc act inactive
Cc1c(CC(=O)NCCCCCC(=O)O)c(=O)oc2cc3c(cc12)CCC(C)(C)O3	none (no result: NR2E3 ag-1)
Cc1ccc(CN2C(=O)CCC2C(=O)NCCCN2CCOCC2)cc1 (stereo not drawn)	none
N#Cc1ccccc1OCC(=O)Nc1ccc2c(c1)OCCCO2	none
C/C(=N\NC(=S)Nc1ccccc1C)C1Cc2ccccc2C(=O)O1 (stereo not drawn)	none
O=C(/C=C/c1ccc(Cl)cc1Cl)N1CCN(c2ccc([N+](=O)[O-])c(N3CCOCC3)c2)CC1	SMARCA2 activ 9.9 | SMARCA2 act conf inactive | VP16 Luc act inactive
O=C(Nc1ccsc1C(=O)O)c1ccc(Cl)cc1	SMARCA2 activ 8.7 | SMARCA2 act conf 10 | VP16 Luc act 8.7
N#Cc1ccccc1OCC(=O)Nc1ccc2c(c1)OCO2	SMARCA2 activ 9.0 (no result: NR2E3 ag-1) | SMARCA2 act conf 18 | VP16 Luc act 7.6
O=C(Oc1oc(-c2ccco2)nc1C=Nc1ccccc1)c1ccoc1	none
Cc1cc2nc(-c3ccc(SCC(=O)N4CCN(C(=O)c5ccco5)CC4)nc3)[nH]c2cc1C	SMARCA2 activ 10 | SMARCA2 act conf 9.2 | VP16 Luc act 8.8
CC(=O)Oc1ccc2c(=O)c(-c3ccccc3)coc2c1	SMARCA2 activ 10 | SMARCA2 act conf inactive | VP16 Luc act 5.6
COCCCNC(=O)c1oc(=O)c2ccccc2c1-c1ccc(C)cc1	none (no result: NR2E3 ag-1, NR2E3 ag-2, GalR3 antagonist)
COc1ccc(-c2nc3ccccn3c2C=O)cc1	SMARCA2 activ 8.7 | SMARCA2 act conf inactive | VP16 Luc act 9.0
COc1ccc(N2CCN(CCCNC(=O)CCOC(C)(C)C)CC2)cc1	none (no result: NR2E3 ag-1, NR2E3 ag-2, GalR3 antagonist)
CSc1nnc(N2C(=O)C(O)=C(C(=O)c3ccco3)C2c2cccc(Cl)c2)s1 (stereo not drawn)	none
Cc1nc(CNS(=O)(=O)c2ccc(F)cc2)cs1	SMARCA2 activ 8.4 (no result: NR2E3 ag-1) | SMARCA2 act conf inactive | VP16 Luc act inactive
Cc1occc1C(=O)N/N=C/C(Br)=C/c1ccccc1	SMARCA2 activ 14 | SMARCA2 act conf 8.2 | VP16 Luc act 15
Cc1cccc(NC(=O)Cn2c(=O)oc3ccccc32)c1	SMARCA2 activ 8.8 | SMARCA2 act conf inactive | VP16 Luc act inactive
COc1ccc(NC2CCCN(C(=O)CN3C(=O)c4ccccc4C3=O)C2)cc1OC (stereo not drawn)	SMARCA2 activ 8.0 | SMARCA2 act conf inactive | VP16 Luc act inactive
COc1ccc(C2Nc3ccccc3C(=O)N2c2ccc(C)cc2)cc1COc1ccccn1 (stereo not drawn)	SMARCA2 activ 14 | SMARCA2 act conf 12 | VP16 Luc act inactive
Fc1ccc(OCc2nc3ccccc3s2)cc1	SMARCA2 activ 9.1 | SMARCA2 act conf inactive | VP16 Luc act 12
Cc1nc(SCc2ccccc2C#N)n[nH]1	none
CCOc1cc(C(=O)NCC(C)CN(C)C)cc(OCC)c1OCC (stereo not drawn)	none

From PubChem BioAssay
